Hits are enriched below; roughly 3% of the tested compounds scored in any of these assays.
CaV13 FRET inh: Disruptors of the CACNA1D IQ motif to Ca2+-dependent inactivation inhibitor domain association, primary screening, Förster resonance energy transfer in intact living …; AID 743397; 340,000 compounds, 0.098% hits; inhibition, % at 12.3 µM; HEK cells, CFP/YFP FRET ICDI-IQ, plate reader, 10 min; percent FRET-ratio fall versus neutral wells;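 active = mean replicate inhibition of at least 30% and at least 1% of replicates passing that level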
Glyco luc inh: blocks N-linked glycosylation in D54 reporter cells; D54 ERlucT glycosylation luciferase reporter, 24 h; percent of 100 nM tunicamycin response; reporter increase, % at 12.5 µM; 360,000 compounds, 0.23% hits; AID 588692;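 active = mean luciferase reporter signal, scaled so untreated is 0 and the glycosylation-blocking control 100, at or above a set limit in every replicate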;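 note: luciferase carries N-glycosylation sites so blocking glycosylation raises the light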
HSF-1 act: increases HSF-1 driven luciferase reporter signal; NIH3T3-HGL HSF-1 luciferase reporter, MG132, 8 h; 100% = twice DMSO control signal; activation, % at 9 µM; 300,000 compounds, 1.7% hits; AID 504408;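 active = mean replicate activation of at least 50% with a set share of replicates each reaching 50%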
PvdQ acylase: blocks Pseudomonas aeruginosa PvdQ acylase activity | purified PvdQ acylase, fluorescence plate reader | inhibition, % at 10 µM | 340,000 compounds, 0.063% hits; in the data active = inhibition above about 30%, passing the limit was not always enough
T cruzi inh: blocks replication of Trypanosoma cruzi; T. cruzi beta-gal in NIH3T3, luminescence, 90 h; inhibition, % (test concentration not listed); 300,000 compounds, 1.4% hits;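 active = mean inhibition across valid replicates above about 55%, limit read from the data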;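 note: signal also drops with host cell toxicity which is not excluded here; higher percent means less beta-gal luminescence so fewer parasites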
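assay system = mouse NIH/3T3 fibroblasts infected with β-gal-expressing T. cruzi Tulahuen C4 | input = 5,000 NIH/3T3 host cells per well | buffer or medium = DMEM plus 2% FBS | timing = 3 h host attachment, then at least 90 h co-culture | measured by = GalScreen luminescence, 60 min | evaluation = luminescence reflecting intracellular parasite burden, expressed as percent inhibition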
PfHsp90 yeast 2: growth inhibition of yeast expressing Plasmodium Hsp90 | inhibition, % at 9.4 µM | S. cerevisiae expressing PfHsp90, BacTiter-Glo ATP, 48 h; yeast lacking PDR1 and PDR3 efflux regulators | 310,000 compounds, 0.32% hits;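 active = every replicate shows inhibition above about 80%, whatever the replicate mean, limit read from the data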
Hits are given with their value.

For COC(=O)[C@@H]1CC[C@H](C)[C@@H](c2ccc(C)cc2)N1C(=O)c1ccc(/C=N/O[C@@H](C)c2cn([C@H](CO)Cc3ccccc3)nn2)cc1 the results were HSF-1 act inactive and T cruzi inh 62.
COc1ccc(-c2csc3nc(-c4ccc(C)cc4)oc(=O)c23)cc1OC was read as CaV13 FRET inh inactive, Glyco luc inh inactive, HSF-1 act inactive, PvdQ acylase inactive, T cruzi inh inactive and PfHsp90 yeast 2 inactive.
O=c1oc(-c2cccs2)nc2sc3c(c12)CCCC3 was read as CaV13 FRET inh inactive, Glyco luc inh inactive, HSF-1 act 63, PvdQ acylase inactive, T cruzi inh inactive and PfHsp90 yeast 2 inactive.
`C/C(=N\O)c1sc(-c2ccccc2)nc1C` gave CaV13 FRET inh inactive, Glyco luc inh inactive, HSF-1 act 72, PvdQ acylase inactive, T cruzi inh inactive and PfHsp90 yeast 2 inactive.
For O=C1C=C(c2cc(F)ccc2F)C[C@@H](c2ccc(F)cc2)C1 the results were CaV13 FRET inh inactive, Glyco luc inh inactive, PvdQ acylase 64 and PfHsp90 yeast 2 inactive.
For Cc1cc(N2CCN(c3cccc(C)c3C)CC2)nc(-c2ccccc2)n1 the results were Glyco luc inh inactive, HSF-1 act inactive, PvdQ acylase inactive, T cruzi inh inactive and PfHsp90 yeast 2 135.
CCCOc1cccc(-c2cc(C(=O)N/N=C/c3ccccn3)c3ccccc3n2)c1 was read as Glyco luc inh inactive, HSF-1 act 143, PvdQ acylase inactive, T cruzi inh inactive and PfHsp90 yeast 2 inactive.
`COC(=O)c1cc2c(c3c4cc(C)ccc4n(S(=O)(=O)c4ccc(C)cc4)c13)C(=O)N(Cc1ccc(N(C)C)cc1)C2` gave CaV13 FRET inh inactive.
`CCNC(=O)C1(C)CCCN(CCOc2ccc(Cl)cc2)C1` (centres undefined) gave Glyco luc inh inactive.
CC(C)(C)N1C(=O)[C@H]2[C@@H](c3ccc(Br)cc3)N3C(=O)N(c4cccc(Br)c4)C(=O)[C@@]3(Cc3ccccc3)[C@H]2C1=O was read as Glyco luc inh inactive, HSF-1 act inactive, PvdQ acylase inactive, T cruzi inh 58 and PfHsp90 yeast 2 inactive.
Screening COC(=O)[C@]12C[C@H](CC(=O)NCCCCc3ccccc3)C(=O)N(Cc3ccc4c(c3)OCO4)C1=C[C@H](COCc1ccccc1)O[C@@H]2C returned CaV13 FRET inh inactive.
COc1ccc(S(=O)(=O)/N=C2/C=CC(=O)C(C)=C2C)cc1 was read as Glyco luc inh inactive, HSF-1 act inactive, PvdQ acylase inactive, T cruzi inh inactive and PfHsp90 yeast 2 inactive.
Screening Cc1cc(N2CCN(CC(C)(C)O)C[C@@H]2C)ccc1N1CCN(Cc2ccccc2)[C@@H](C)C1 returned CaV13 FRET inh inactive.
`CC(C)(C)NC(=O)c1cccc(NC(=O)CSc2ccc(Cl)cc2)c1` gave CaV13 FRET inh inactive, Glyco luc inh inactive, HSF-1 act 173, PvdQ acylase inactive, T cruzi inh inactive and PfHsp90 yeast 2 inactive.
`O=C(CN(C1CC1)S(=O)(=O)c1ccc(S(=O)(=O)NC2CCCCC2)cc1)Nc1ccccc1` gave CaV13 FRET inh inactive, Glyco luc inh inactive, PvdQ acylase inactive and PfHsp90 yeast 2 inactive.
Screening COC(=O)C1=C(C)N(CC(C)C)C(=S)NC1c1ccc(-c2ccccc2)cc1 (centres undefined) returned CaV13 FRET inh inactive.
`CCC12C(=O)C(CC)(C(c3ccccc3)=C1c1ccccc1)[C@@H]1C(=O)N(c3ccc(C)cc3)C(=O)C12` (some centres undefined) gave CaV13 FRET inh inactive, Glyco luc inh inactive, HSF-1 act inactive, PvdQ acylase inactive, T cruzi inh 57 and PfHsp90 yeast 2 inactive.
`Cc1cccc(OCC(=O)Nc2ccc3c(C)cc(=O)oc3c2)c1` gave CaV13 FRET inh inactive, Glyco luc inh inactive, HSF-1 act inactive, PvdQ acylase inactive, T cruzi inh inactive and PfHsp90 yeast 2 inactive.
`O=C(C1CCCCC1)N(CCN1CCCC1)c1nc2ccccc2s1` gave CaV13 FRET inh inactive, Glyco luc inh inactive, HSF-1 act inactive, PvdQ acylase inactive, T cruzi inh 57 and PfHsp90 yeast 2 inactive.
`COc1ccc(C2CC(c3ccc(Br)cc3)=NN2C(=O)CSC2=NN3CCCC(=O)N=C3S2)cc1` (centres undefined) gave Glyco luc inh inactive, HSF-1 act inactive, PvdQ acylase inactive, T cruzi inh 60.0 and PfHsp90 yeast 2 inactive.
Cc1ccccc1C(=O)N(C)[C@H]1C[C@H]2c3[nH]c4c(-c5ccc6c(c5)OCO6)cccc4c3CCN2C(=O)[C@H]1[C@H](C)O was read as CaV13 FRET inh inactive.
`CCN(CC)S(=O)(=O)c1ccc(N2CCOCC2)c(NC(=O)c2[nH]c(C)c(C(C)=O)c2C)c1` gave CaV13 FRET inh inactive, Glyco luc inh 63, PvdQ acylase inactive and PfHsp90 yeast 2 inactive.
For O=S(=O)([N-]c1nc2ccccc2nc1-n1cc[n+](Cc2ccccc2)c1)c1ccc(Br)cc1 the results were CaV13 FRET inh inactive, Glyco luc inh 48.3, HSF-1 act inactive and T cruzi inh inactive.
Cc1ccc(-n2cc(CN3CCC(CO)(Cc4cccc(C(F)(F)F)c4)CC3)cn2)cc1 was read as CaV13 FRET inh inactive, Glyco luc inh inactive, HSF-1 act inactive, PvdQ acylase inactive, T cruzi inh 60.6 and PfHsp90 yeast 2 inactive.
For COc1cc(CN2CCCC(CCC(=O)NCc3ccc(C)o3)C2)cc2c1OCO2 (centres undefined) the results were CaV13 FRET inh inactive, Glyco luc inh inactive, HSF-1 act inactive, PvdQ acylase inactive, T cruzi inh 69 and PfHsp90 yeast 2 inactive.
`O=C(CN1CCN(c2ncc(C(F)(F)F)cc2Cl)CC1)NCCNc1ncc(C(F)(F)F)cc1Cl` gave Glyco luc inh inactive, HSF-1 act inactive, PvdQ acylase inactive, T cruzi inh inactive and PfHsp90 yeast 2 100.
COc1ccccc1NS(=O)(=O)c1cc(NC(=O)c2cccs2)ccc1N1CCCC1 was read as CaV13 FRET inh inactive, Glyco luc inh inactive, HSF-1 act inactive, PvdQ acylase inactive, T cruzi inh inactive and PfHsp90 yeast 2 inactive.
For Cc1ccc(CNC(=O)C2CCC(=O)N(Cc3ccc(Cl)cc3)C2)cc1F (centres undefined) the results were CaV13 FRET inh inactive, Glyco luc inh inactive, HSF-1 act 56, PvdQ acylase inactive, T cruzi inh inactive and PfHsp90 yeast 2 inactive.
Screening COc1ccc(-c2csc(N3CCSCC3)n2)cc1 returned CaV13 FRET inh inactive, Glyco luc inh inactive, HSF-1 act inactive, PvdQ acylase inactive, T cruzi inh inactive and PfHsp90 yeast 2 inactive.
Screening Cc1cc(N=Nc2ccccc2C(=O)O)c(C)c(C)c1O returned CaV13 FRET inh inactive, Glyco luc inh inactive, HSF-1 act inactive, PvdQ acylase inactive, T cruzi inh inactive and PfHsp90 yeast 2 99.5.
